From ChEMBL document CHEMBL4368921, “Discovery of novel simplified isoxazole derivatives of sampangine as potent anti-cryptococcal agents” (2019)
Values after ≈ are worked out from the molar mass of the structure shown. Active and inactive are the calls of the source. No cut-off for these calls is given here.

Legend:
Cryptococcus neoformans [1] = test: Antifungal activity against Cryptococcus neoformans var. grubii H99 after 48 hrs by serial dilution method; type: functional
Outline: (§1)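 Broth serial dilution per NCCLS. Medium was RPMI 1640 buffered with 0.165M MOPS, NaHCO3 (0.2%) and NaOH (0.27%). Strains were pre-grown in YPD at 30 °C with shaking. Inoculum 10³ CFU/mL; compounds in DMSO. Plates incubated at 35 °C for 48 h. MIC80 is the concentration giving 80% inhibition.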

Candida albicans = test: Antifungal activity against Candida albicans SC5314 after 48 hrs by serial dilution method; type: functional; conditions: SC5314, 48 h; outline: as §1
Cryptococcus neoformans [2] = test: Antifungal activity against Cryptococcus neoformans var. grubii ATCC 34877 after 48 hrs by serial dilution method; type: functional; conditions: var. grubii ATCC 34877, 48 h; outline: as §1
Cryptococcus gattii = test: Antifungal activity against Cryptococcus gattii ATCC 14116 after 48 hrs by serial dilution method; conditions: ATCC 14116, 48 h
Cryptococcus neoformans [3] = test: Antibiofilm activity against Cryptococcus neoformans var. grubii H99 at 0.062 to 8 ug/mL after 24 hrs by XTT analysis; type: functional, organism-based
Outline: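 H99 cells at 1.0×10^6 CFU/mL in RPMI 1640 left to adhere 90 min at 37 °C. Non-adherent cells were removed and the wells washed three times with PBS. Fresh RPMI with drug (0.062-8 µg/mL) or drug-free control was added, then 24 h more at 37 °C. Formation rate by XTT reduction. Means ± SD of three independent experiments; ANOVA and t-test.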

Cryptococcus neoformans [4] = test: Fungistatic activity against Cryptococcus neoformans var. grubii H99 at 16 ug/mL up to 48 hrs by time-growth curve assay; type: functional, organism-based
Outline: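 Exponential-phase H99 cells were resuspended in fresh RPMI 1640 at 2×10^6 cells/mL, drug was added, and cultures were shaken at 200 rpm and 30 °C. Aliquots were removed and counted at 0, 3, 6, 9, 12, 24 and 48 h. The control received DMSO. Three independent experiments were run.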

Cryptococcus neoformans [5] = test: Fungicidal activity against Cryptococcus neoformans var. grubii H99 at 16 ug/mL after 48 hrs by time-kill assay; type: functional, organism-based
Outline: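 Exponential-phase H99 cells were washed three times in PBS and resuspended in RPMI 1640 at 2×10^6 cells/mL. After drug was added, cultures were shaken at 200 rpm and 30 °C. Samples were taken at 0, 6, 12, 24 and 48 h, diluted, and plated on SDA agar. Viable counts were read after 48 h at 30 °C.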

SMILES | MIC80 (Cryptococcus neoformans [1]) [µg/mL] | MIC80 (Candida albicans) [µg/mL] | MIC80 (Cryptococcus neoformans [2]) [µg/mL] | MIC80 (Cryptococcus gattii) [µg/mL] | Activity (Cryptococcus neoformans [3]) | Activity (Cryptococcus neoformans [4]) | Activity (Cryptococcus neoformans [5])
Cn1cccc1-c1noc2c1C(=O)c1sccc1C2=O | 4 (≈ 14.1 µM) | 16 (≈ 56.3 µM) | – | – | – | – | –
Cc1cccc(-c2noc3c2C(=O)c2sccc2C3=O)c1 | 1 (≈ 3.39 µM) | > 64 | – | – | – | – | –
O=C1c2ccsc2C(=O)c2c(-c3ccncc3)noc21 | 0.25 (≈ 0.886 µM) | 8 (≈ 28.3 µM) | 0.5 (≈ 1.77 µM) | 1 (≈ 3.54 µM) | – | – | –
COc1cccc(-c2noc3c2C(=O)c2sccc2C3=O)c1 | > 64 | > 64 | – | – | – | – | –
C[C@@H]1[C@H](O)[C@@H](C)/C=C/C=C/C=C/C=C/C=C/C=C/C=C/[C@H](O[C@@H]2O[C@H](C)[C@@H](O)[C@H](N)[C@@H]2O)C[C@@H]2O[C@](O)(C[C@@H](O)C[C@@H](O)[C@H](O)CC[C@@H](O)C[C@@H](O)CC(=O)O[C@H]1C)C[C@H](O)[C@H]2C(=O)O | – | – | – | – | Active | – | –
O=C1c2ccsc2C(=O)c2c(-c3cccc(Cl)c3)noc21 | > 64 | > 64 | – | – | – | – | –
OC(Cn1cncn1)(Cn1cncn1)c1ccc(F)cc1F [FLUCONAZOLE] | 2 (≈ 6.53 µM) | 0.25 (≈ 0.816 µM) | 8 (≈ 26.1 µM) | 8 (≈ 26.1 µM) | – | Active | inactive
COc1ccc(-c2noc3c2C(=O)c2sccc2C3=O)cc1 | 1 (≈ 3.21 µM) | > 64 | – | – | – | – | –
Cc1ccccc1-c1noc2c1C(=O)c1sccc1C2=O | 0.25 (≈ 0.847 µM) | > 64 | – | – | – | – | –
C[C@@H](c1ncncc1F)[C@](O)(Cn1cncn1)c1ccc(F)cc1F [VORICONAZOLE] | 0.12 (≈ 0.344 µM) | 0.12 (≈ 0.344 µM) | 0.12 (≈ 0.344 µM) | 0.12 (≈ 0.344 µM) | – | – | –
O=C1c2ccsc2C(=O)c2c(-c3cccs3)noc21 | 2 (≈ 6.96 µM) | > 64 | – | – | – | – | –
